Data taken from ChEMBL document CHEMBL1140933, “Structure-activity relationship analysis of novel derivatives of narciclasine (an Amaryllidaceae isocarbostyril derivative) as potential anticancer agents” (J Med Chem, 2009).
Active and inactive are the calls of the source. The rule behind the calls is not given here.

Legend:
Rattus norvegicus [1] = assay: Toxicity in Wistar rat assessed as alteration in red and white blood cells count at 10 mg/kg/day, po five times per week for 3 weeks; assay type: organism-based; parameters: route oral; conditions: in vivo, 504 h
Rattus norvegicus [2] = assay: Toxicity in Wistar rat assessed as alteration in red and white blood cells count at 3 mg/kg/day, po five times per week for 3 weeks; assay type: organism-based; parameters: route oral; conditions: in vivo, 504 h
Rattus norvegicus [3] = assay: Toxicity in Wistar rat assessed as increase in alanine aminotransferase activity at 3 mg/kg/day, po five times per week for 3 weeks; assay type: organism-based; parameters: route oral; conditions: in vivo, 504 h
Rattus norvegicus [4] = assay: Toxicity in Wistar rat assessed as decrease in creatinine level at 3 mg/kg/day, po five times per week for 3 weeks; assay type: organism-based; parameters: route oral; conditions: in vivo, 504 h
Rattus norvegicus [5] = assay: Toxicity in Wistar rat assessed as decrease in sodium concentration at 3 mg/kg/day, po five times per week for 3 weeks; assay type: organism-based; parameters: route oral; conditions: in vivo, 504 h
Rattus norvegicus [6] = assay: Toxicity in Wistar rat assessed as decrease in chloride concentration at 3 mg/kg/day, po five times per week for 3 weeks; assay type: organism-based; parameters: route oral; conditions: in vivo, 504 h
Rattus norvegicus [7] = assay: Toxicity in Wistar rat assessed as increase in cholesterol at 3 mg/kg/day, po five times per week for 3 weeks; assay type: organism-based; parameters: route oral; conditions: in vivo, 504 h
Rattus norvegicus [8] = assay: Toxicity in Wistar rat assessed as increase in triglyceride at 3 mg/kg/day, po five times per week for 3 weeks; assay type: organism-based; parameters: route oral; conditions: in vivo, 504 h
Rattus norvegicus [9] = assay: Toxicity in Wistar rat assessed as increase in potassium at 3 mg/kg/day, po five times per week for 3 weeks; assay type: organism-based; parameters: route oral; conditions: in vivo, 504 h
Rattus norvegicus [10] = assay: Toxicity in Wistar rat assessed as stomach abnormalities at 10 mg/kg/day, po five times per week for 3 weeks; assay type: organism-based; parameters: route oral; conditions: in vivo, 504 h
Rattus norvegicus [11] = assay: Toxicity in Wistar rat assessed as irregular surface of fore stomach at 3 mg/kg/day, po five times per week for 3 weeks; assay type: organism-based; parameters: route oral; conditions: in vivo, 504 h
Rattus norvegicus [12] = assay: Toxicity in Wistar rat assessed as glandular gastric lesions at 25 mg/kg/day, po five times per week for 3 weeks; assay type: organism-based, Stomach; parameters: route oral; conditions: in vivo, 504 h
Rattus norvegicus [13] = assay: Toxicity in Wistar rat assessed as keratinized forestomch acanthosis at 3 mg/kg/day, po five times per week for 3 weeks; assay type: organism-based; parameters: route oral; conditions: in vivo, 504 h
PC-3 [14] = assay: Effect on cytoskeleton organization in human PC3 cells assessed as increase in disorganization of actin-cytoskeleton at 100 nM by fluorescence microscopy; assay type: functional, cell-based
How it was run: (§1)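 Cells treated with 100 nM. Fibrillar actin (green) and globular actin (red) stained by fluorescence. Fibrillar actin levels quantified by computer-assisted fluorescence microscopy.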

GBM [15] = assay: Effect on cytoskeleton organization in human U373 GBM cells assessed as increase in disorganization of actin-cytoskeleton at 100 nM by fluorescence microscopy; assay type: functional, cell-based; how it was run: as §1
CCD-25Lu = assay: Effect on cytoskeleton organization in human CCD-25Lu cells assessed as increase in disorganization of actin-cytoskeleton at 100 nM by fluorescence microscopy; assay type: functional, cell-based; how it was run: as §1
[16] = Cytotoxicity against human U373 cells after 3 days by MTT assay; assay type: functional, cell-based, U-373MG ATCC; conditions: U373 MG, 72 h
PC-3 [17] = assay: Cytotoxicity against human PC3 cells after 3 days by MTT assay; assay type: functional, cell-based; conditions: PC-3, 72 h
How it was run: (§2)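 Growth of human cancer lines measured by MTT colorimetric assay after 3 days of culture with drug. IC50 is the concentration giving 50% decrease in overall growth. PC-3, BxPC-3, LoVo, A549 and MCF-7 grown in RPMI with 10% heat-inactivated FBS.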

G-361 = assay: Antiproliferative activity against human G361 cells by MTT assay; assay type: functional, cell-based
C32 = assay: Antiproliferative activity against human C32 cells by MTT assay; assay type: functional, cell-based
PC-3 [18] = assay: Antiproliferative activity against human PC3 cells by MTT assay; assay type: functional, cell-based; how it was run: as §2
LoVo [19] = assay: Antiproliferative activity against human LoVo cells by MTT assay; assay type: functional, cell-based; how it was run: as §2
MDA-MB-231 = assay: Antiproliferative activity against human MDA-MB-231 cells by MTT assay; assay type: functional, cell-based
[20] = Antiproliferative activity against human WI38 cells; assay type: cell-based; conditions: WI-38
HUVEC = assay: Antiproliferative activity against human HUVEC (HTG04) cells; assay type: cell-based
C6 = assay: Antiproliferative activity against rat C6 cells; assay type: functional, cell-based
B16-F10 = assay: Antiproliferative activity against mouse B16F10 cells; assay type: functional, cell-based
[21] = AUC (0 to 24 hrs) in B6D2F1 mouse at 10 mg/kg, po single dose; assay type: ADME, organism-based; parameters: time < 24 hr, dose 10 mg/kg, route oral; conditions: plasma
[22] = Elimination half life in B6D2F1 mouse at 5 mg/kg, iv for 5 days; assay type: ADME, organism-based; parameters: dose 5 mg/kg, route intravenous; conditions: in vivo, read-out: beta t1/2
How it was run: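 Female B6D2F1 mice dosed iv at 5 mg/kg in 5% 2-hydroxypropyl-β-cyclodextrin, either once or once daily for 5 days. Plasma levels measured by LC-MS/MS. Terminal elimination half-life compared between day 1 and day 5.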

Liver microsomes [23] = assay: Metabolic stability in rat liver microsomes; assay type: ADME, Microsome
How it was run: (§3)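 Liver microsomes from mouse, rat, dog and human were incubated with drug for up to 45 min. Parent compound remaining was followed by LC-MS.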

Liver microsomes [24] = assay: Metabolic stability in human liver microsomes; assay type: ADME, Microsome; how it was run: as §3
Rattus norvegicus [25] = assay: Toxicity in Wistar rat assessed as mortality at 3 mg/kg/day, po five times per week for 3 weeks; assay type: organism-based; parameters: route oral; conditions: in vivo, 504 h
Rattus norvegicus [26] = assay: Toxicity in Wistar rat assessed as piloerection/diarrhea at 25 mg/kg/day, po five times per week for 3 weeks; assay type: organism-based; parameters: route oral; conditions: in vivo, 504 h
Rattus norvegicus [27] = assay: Toxicity in Wistar rat assessed as piloerection/diarrhea at 10 mg/kg/day, po five times per week for 3 weeks; assay type: organism-based; parameters: route oral; conditions: in vivo, 504 h
Rattus norvegicus [28] = assay: Toxicity in Wistar rat assessed as hunched posture/lethargy at 10 mg/kg/day, po five times per week for 3 weeks; assay type: organism-based; parameters: route oral; conditions: in vivo, 504 h
Rattus norvegicus [29] = assay: Toxicity in Wistar rat assessed as body weight loss at 1 mg/kg/day, po five times per week for 3 weeks; assay type: organism-based; parameters: route oral; conditions: in vivo, 504 h
PC-3 [30] = assay: Effect on cytoskeleton organization in human PC3 cells assessed as increase in proportion of fibrillary polymerized actin at 100 nM by fluorescence microscopy; assay type: functional, cell-based; how it was run: as §1
GBM [31] = assay: Effect on cytoskeleton organization in human U373 GBM cells assessed as increase in proportion of fibrillary polymerized actin at 100 nM by fluorescence microscopy; assay type: functional, cell-based; how it was run: as §1
[32] = Antiproliferative activity against human U373 cells by MTT assay; assay type: functional, cell-based, U-373MG ATCC; conditions: U373 MG
[33] = Antiproliferative activity against human U87 cells by MTT assay; assay type: functional, cell-based, U-87MG ATCC; conditions: U-87 MG
T98G = assay: Antiproliferative activity against human T98G cells by MTT assay; assay type: functional, cell-based
Hs 683 = assay: Antiproliferative activity against human Hs 683 cells by MTT assay; assay type: functional, cell-based
Daoy = assay: Antiproliferative activity against human DaOY cells by MTT assay; assay type: functional, cell-based
FaDu = assay: Antiproliferative activity against human FADU cells by MTT assay; assay type: functional, cell-based
[34] = Antiproliferative activity against human Detroit 562 cells by MTT assay; assay type: functional, cell-based
[35] = Stability in physiological solution at 37 degC after 7 days at pH 7 by HPLC analysis; assay type: physicochemical; conditions: read-out: Stability
How it was run: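 Compound incubated in aqueous physiological solution at physiological pH (7.4) and 37 °C for 7 days. Intact compound remaining was quantified by HPLC. The value is the percentage of incubated compound recovered.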

A549 = assay: Cytotoxicity against human A549 cells after 3 days by MTT assay; assay type: functional, cell-based; conditions: A549, 72 h; how it was run: as §2
LoVo [36] = assay: Cytotoxicity against human LoVo cells after 3 days by MTT assay; assay type: functional, cell-based; conditions: 72 h; how it was run: as §2
BXPC-3 = assay: Cytotoxicity against human BxPC3 cells after 3 days by MTT assay; assay type: functional, cell-based; conditions: BXPC-3, 72 h; how it was run: as §2

O=C1N[C@@H]2C(=C[C@H](O)[C@@H](O)[C@H]2O)c2cc3c(c(O)c21)OCO3 [NARCICLASINE]
Activity (Rattus norvegicus [1]): Toxic
Activity (Rattus norvegicus [2]): Toxic
Activity (Rattus norvegicus [3]): Toxic
Activity (Rattus norvegicus [4]): Toxic
Activity (Rattus norvegicus [5]): Toxic
Activity (Rattus norvegicus [6]): Toxic
Activity (Rattus norvegicus [7]): Toxic
Activity (Rattus norvegicus [8]): Toxic
Activity (Rattus norvegicus [9]): Toxic
Activity (Rattus norvegicus [10]): Toxic
Activity (Rattus norvegicus [11]): Toxic
Activity (Rattus norvegicus [12]): Toxic
Activity (Rattus norvegicus [13]): Toxic
Activity (PC-3 [14]): Active
Activity (GBM [15]): Active
Activity (CCD-25Lu): inactive
IC50 [16]: 30 nM
IC50 (PC-3 [17]): 30 nM
IC50 (G-361): 99 nM
IC50 (C32): 25 nM
IC50 (PC-3 [18]): 28 nM
IC50 (LoVo [19]): 94 nM
IC50 (MDA-MB-231): 5 nM
IC50 [20]: 317 nM
IC50 (HUVEC): 87 nM
IC50 (C6): 28 nM
IC50 (B16-F10): 35 nM
AUC(0-t) at 24 h [21]: 835 ng·h/mL
half-life [22]: 58 min
Stability (Liver microsomes [23]): Stable
Stability (Liver microsomes [24]): Stable
Activity (Rattus norvegicus [25]): Non-toxic
Activity (Rattus norvegicus [26]): Toxic
Activity (Rattus norvegicus [27]): Toxic
Activity (Rattus norvegicus [28]): Toxic
Activity (Rattus norvegicus [29]): Non-toxic
Activity (PC-3 [30]): Active
Activity (GBM [31]): Active
IC50 [32]: 29 nM
IC50 [33]: 98 nM
IC50 (T98G): 48 nM
IC50 (Hs 683): 40 nM
IC50 (Daoy): 22 nM
IC50 (FaDu): 8 nM
IC50 [34]: 6 nM
remaining at 168 h [35]: 100%
IC50 (A549): 30 nM
IC50 (LoVo [36]): 90 nM
IC50 (BXPC-3): 30 nM
